High-throughput results deposited in PubChem BioAssay by several laboratories.
MC4R antagonist – blocks human MC4R cAMP signaling; P32245; MC4R-expressing cells, MTII-stimulated cAMP, LANCE TR-FRET; inhibition, % at 6.5 µM; 360,000 compounds, 0.48% hits; AID 540295;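 active = inhibition above its plate's cutoff, the mean of tested wells on that plate plus 3 SD, cut at about 29% in these data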;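 also: 0% = Melanotan II alone and 100% = Melanotan II plus saturating MCL0020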
Target sequence (P32245 whole entry, looked up): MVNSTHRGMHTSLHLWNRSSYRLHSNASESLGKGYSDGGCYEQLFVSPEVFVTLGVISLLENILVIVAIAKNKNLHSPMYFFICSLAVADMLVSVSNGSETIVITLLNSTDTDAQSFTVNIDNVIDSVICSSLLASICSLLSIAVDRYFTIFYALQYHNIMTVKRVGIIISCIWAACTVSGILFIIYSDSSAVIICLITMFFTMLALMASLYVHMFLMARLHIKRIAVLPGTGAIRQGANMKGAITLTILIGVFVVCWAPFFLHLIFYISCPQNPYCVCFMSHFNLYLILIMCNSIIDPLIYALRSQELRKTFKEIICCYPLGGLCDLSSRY
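System – human MC4R-expressing U2OS cells · Also added – Melanotan II · Dosing – one concentration, 6.5 µM nominal · Timing – 30-min compound, 1-h challenge, 1-h detection, room temperature · Measured by – Eu-cAMP/anti-cAMP TR-FRET, emission 671 nm · Replicates – singlicate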
B2AR ag – agonists of human beta-2 adrenergic receptor inducing internalization | response, % (test concentration not listed) | P07550 | Am2.2-beta2AR cells, FAP receptor internalization, flow cytometry | AID 504454 | 340,000 compounds, 0.43% hits;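 active = response above a set limit, near 3 SD of response in nonfluorescent compounds, cut at about 42% in these data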
ABHD5-PLIN5 inh – blocks binding of human ABHD5 to perilipin-5. Q00G26+Q8WTS1. Split G. princeps luciferase complementation, luminescence, 4 h. inhibition, % at 4 µM. 360,000 compounds, 0.78% hits. AID 602281;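 active = inhibition above the mean inhibition across every tested compound plus 3 SD, cut at about 22% in these data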;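 also: 0% = DMSO only wells and the 100% control is not disclosed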
PfG6PD inh – PfG6PD (Plasmodium falciparum) enzyme inhibition; PfGluPho enzyme, NADPH resazurin-diaphorase fluorescence; inhibition, % at 20 µM; 350,000 compounds, 0.78% hits; AID 504690;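 active = inhibition reaching at least a set limit at 20 µM in the primary screen, cut at about 59% in these data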;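 also: 0% = DMSO wells with substrate and 100% = DMSO wells lacking glucose-6-phosphate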
MC4R barr agon – activates human MC4R beta-arrestin recruitment; U2OS MC4R beta-arrestin complementation, luminescence; percent of melanotan II response, DMSO zero; activation, % at 8.9 µM; 360,000 compounds, 0.98% hits; AID 540308;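 active = activation above a per-plate cutoff, the mean activation of sample wells on that plate plus 3 SD, cut at about 8% in these data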
PfG6PD confirm – confirmation of Plasmodium falciparum G6PD inhibitors; shares compounds with PfG6PD inh; 2,400 compounds, 34% hits; recombinant PfGluPho, NADPH-diaphorase-resazurin fluorescence; AID 504753; inhibition, % at 20 µM;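 active = inhibition of at least 50% at 20 µM in any single replicate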;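 also: 0% = DMSO with substrate and 100% = DMSO lacking glucose-6-phosphate substrate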
Diaphorase 10uM – inhibits diaphorase or oxidizes, flagging false PfG6PD hits. shares compounds with PfG6PD inh. 820 compounds, 39% hits. inhibition, % at 20 µM. diaphorase-coupled resazurin reduction, fluorescence, NADPH 10 uM;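 active = average inhibition reaching 50% or more with the compound at 20 µM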;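 also: resorufin red fluorescence formed as diaphorase reduces resazurin using NADPH; 0% = DMSO with enzyme and 100% = DMSO without enzyme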
Diaph ctr 30uM – diaphorase inhibition or oxidation at 30 uM NADPH; shares compounds with PfG6PD inh; Diaphorase/resazurin coupled assay, resorufin fluorescence; inhibition, % at 20 µM; 820 compounds, 29% hits;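 active = inhibition averaging 50% or more, tested at 20 µM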;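 also: 0% = DMSO with enzyme and 100% = DMSO wells lacking diaphorase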
Active calls of the source: *; nt = no result given. A selection: hits, their analogues and other compounds. The true share with any hit is near 3%.

SMILES | MC4R antagonist | B2AR ag | ABHD5-PLIN5 inh | PfG6PD inh | MC4R barr agon | PfG6PD confirm | others
CC(C)CCN1C(=O)c2ccc(C(=O)Nc3c[nH]c(=O)[nH]c3=O)cc2C1=O | -5 | 0 | -4 | -11 | 0 | nt
Cc1nn(-c2ccccc2)c2[nH]c(=O)c(CNc3ccc4c(c3)OCCO4)cc12 | 7 | 5 | -2 | 4 | 1 | nt
Cc1cccc(NC2=C(NC(=O)c3ccccc3)C(=O)c3ccccc3C2=O)c1 | -16 | -3 | -8 | 83* | -4 | 69* | Diaphorase 10uM=41;Diaph ctr 30uM=41
Cc1ccccc1OCC(=O)N/N=C/c1cccc(Oc2ccc([N+](=O)[O-])cc2[N+](=O)[O-])c1 | 17 | 1 | 4 | 127* | -1 | 93* | Diaphorase 10uM=87*;Diaph ctr 30uM=71*
O=C(NNc1ccc([N+](=O)[O-])cc1)Nc1ccccc1 | -2 | 2 | -4 | 74* | -2 | 0
Cn1c(=N)n(CC(O)c2cccc3ccccc23)c2ccccc21 (centres undefined) | 3 | 8 | 12 | 80* | -1 | 62* | Diaphorase 10uM=63*;Diaph ctr 30uM=52*
CO/N=C/c1ccc(Oc2ccc([N+](=O)[O-])cc2[N+](=O)[O-])c(OC)c1 | 4 | 4 | -4 | 94* | -1 | 44
CCOC(=O)c1[nH]cc(-c2ccccc2)c1N1CCOCC1 | 3 | -2 | -6 | 73* | -2 | 25
CCCCCCn1c(=O)n2n(c1=O)[C@@H]1CN(S(=O)(=O)c3ccc(C)cc3)C[C@]1(O)[C@@H](OC(=O)NCc1ccccc1F)C2 | 5 | nt | -12 | 49 | 7 | nt
COC(=O)c1sc2nc(-c3ccco3)ccc2c1N | 6 | 0 | 6 | 76* | -1 | -4
O=C(Nc1cccc([N+](=O)[O-])c1)c1cc2ccccc2cc1O | 2 | 23 | -2 | 73* | 2 | 11
O=C(Nc1ccc(Br)cc1)c1cc2ccccn2n1 | -2 | -1 | -5 | 71* | -3 | 29
Fc1ccc(COc2ccccc2C(=S)N2CCCC2)cc1 | -4 | 1 | -5 | 70* | -2 | 39
CC(OC(=O)[C@@H]1CCCN1C(=O)c1cccs1)C(=O)Nc1cccc([N+](=O)[O-])c1 (some centres undefined) | 3 | -1 | 4 | -6 | -1 | nt
[O-][N+](=Cc1ccccc1)c1ccc(Cl)cc1 | 12 | 5 | -16 | 87* | 1 | 92* | Diaphorase 10uM=62*;Diaph ctr 30uM=30
CC1(C)SC(C)(C)N(C=O)C1C(=O)O (centres undefined) | 3 | 7 | 7 | -1 | 1 | nt
O=C(OCc1ccccc1)N1CCC2CC1c1c2cccc1N1CCOCC1 (centres undefined) | nt | nt | 3 | nt | nt | nt
O=C(CSc1nc2cc(Cl)ccc2s1)c1cc2ccccc2o1 | 3 | 3 | -4 | 64* | -2 | 5
CC(C)(C)c1ccc(S(=O)(=O)NCCc2ccncc2)cc1 | -1 | 9 | 1 | -3 | -2 | nt
CCCCCCn1c(=O)n2n(c1=O)[C@@H]1CN(S(=O)(=O)c3ccc(C)cc3)C[C@]1(O)[C@@H](OC(=O)Nc1cccs1)C2 | 11 | nt | -17 | 45 | 1 | nt
Cc1cc(NC(=O)CN2CCN(S(=O)(=O)c3ccc(Cl)cc3)CC2)no1 | 4 | -6 | 4 | 3 | -1 | nt
CCc1c(C)sc(NC(=O)Cn2nc(C)c([N+](=O)[O-])c2C)c1C(N)=O | 15 | 1 | -8 | 69* | -1 | 29
O=C(c1ccccc1NS(=O)(=O)c1ccc(F)cc1)N1CCc2ccccc21 | 19 | 12 | 0 | -9 | 4 | nt
COc1ccc(Nc2cc(C)c3c(O)cccc3n2)cc1 | 3 | 0 | -3 | 120* | -2 | 56* | Diaphorase 10uM=19;Diaph ctr 30uM=43
O=C(Nc1sc2c(c1C(=O)O)CCC2)c1ccccc1 | 6 | 2 | -4 | 62* | -1 | 34
SMILES | MC4R antagonist | B2AR ag | ABHD5-PLIN5 inh | PfG6PD inh | MC4R barr agon | PfG6PD confirm | others
CC(C)C1CC(CCNCc2ccc(N(C)C)cc2)(c2ccccc2)CCO1 (centres undefined) | 8 | 24 | -8 | 17 | 4 | nt
Cc1nc(NC(=O)COC(=O)c2cc3c(s2)CCC(C)C3)c(Cl)cc1Cl (centres undefined) | -1 | -4 | 5 | 0 | -1 | nt
CCOC(=O)c1c(C2COc3ccccc3O2)csc1NC(=O)c1ccco1 (centres undefined) | -1 | -9 | -10 | 84* | -2 | 54* | Diaphorase 10uM=-26;Diaph ctr 30uM=-16
Cc1cccc(NC(=O)CN(CC2CCCO2)C(=O)c2oc3ccccc3c2C)c1C (centres undefined) | 0 | 0 | -10 | 21 | -1 | nt
Cc1snc(SCC(=O)c2ccc(F)cc2)c1C#N | 19 | -18 | -2 | 5 | -3 | nt
O=C(NC1(C(=O)O)CCCC1)c1ccccc1 | 17 | -13 | -1 | -4 | -1 | nt
Cc1ccc(-c2nc3ccc(Br)cn3c2Cc2cccc(F)c2)cc1 | nt | nt | 14 | nt | nt | nt
c1ccc(-n2ncc3c(NC4CCCCCC4)ncnc32)cc1 | 10 | 3 | 3 | 96* | 1 | 21
Cc1cccc(C(=O)Nc2cccc(-c3ccc4nncn4n3)c2)c1 | 25 | 12 | -5 | 39 | -1 | nt
COC(=O)c1c(NC(=O)c2ccc([N+](=O)[O-])o2)sc2c1CCN(C(C)C)C2 | 3 | 30 | -3 | 68* | -4 | 20
O=C(CSCc1cccc(Br)c1)N=Nc1c(O)[nH]c2ccccc12 | -3 | 8 | -2 | 6 | 0 | nt
CC(NC(=O)CSc1nnc(-c2cccnc2)n1N)c1ccccc1 (centres undefined) | 5 | -3 | -1 | 23 | -1 | nt
O=C(/C=C/c1cn(-c2ccccc2)nc1-c1cccnc1)N1CCCC1 | 24 | -39 | 10 | -14 | -3 | nt
CCC1CCc2c(sc(NC(=O)c3ccco3)c2C(N)=O)C1 (centres undefined) | 1 | -4 | 1 | 8 | 0 | nt
CCOc1cccc(NC(=O)/C(C#N)=C\c2cn(CC(=O)O)c3ccccc23)c1 | 21 | -1 | -6 | -19 | 0 | nt
COc1cc(C(C)=O)ccc1OCC(=O)NCc1ccccc1CN1CCCC1 | 6 | nt | 5 | -2 | 2 | nt
Cc1nn(C(=O)c2cccnc2)c(C)c1Sc1ccc(Br)cc1 | 13 | 3 | -12 | 67* | -1 | 44
Cc1ccn2c(Cc3ccccc3)c(-c3ccc(Br)cc3)nc2c1 | -3 | nt | -1 | 108* | -2 | 25
O=C1NC(=O)C(Cc2ccc(Cl)cc2)(c2ccccc2)N1 (centres undefined) | 4 | -1 | 6 | 68* | -2 | 38
S=C(NCc1ccco1)N1CCN(c2ccccc2Cl)CC1 | 3 | 1 | -6 | 4 | -2 | nt
COc1ccc(OC)c(-c2csc(NC(=O)Cc3ccccc3)n2)c1 | 3 | 0 | 0 | 15 | 4 | nt
O=C(NCC(c1cccs1)N1CCOCC1)c1ccc(Cl)c(S(=O)(=O)N2CCOCC2)c1 (centres undefined) | 4 | 6 | 5 | 9 | 2 | nt
